Measured values published in ChEMBL document CHEMBL3112490, “Ionic liquid mediated synthesis of mono- and bis-spirooxindole-hexahydropyrrolidines as cholinesterase inhibitors and their molecular docking studies” (Bioorg Med Chem, 2014).

How the values were obtained:
[1] = Selectivity index, ratio of IC50 for AChE (unknown origin) to IC50 for equine serum BChE
Acetylcholinesterase [2] = target: T1, Acetylcholinesterase (Homo sapiens, UniProt P22303); test: Inhibition of AChE (unknown origin) using acetylthiocholine iodide as substrate preincubated for 15 mins followed by substrate addition by Ellman's method
T1 sequence (P22303 whole entry): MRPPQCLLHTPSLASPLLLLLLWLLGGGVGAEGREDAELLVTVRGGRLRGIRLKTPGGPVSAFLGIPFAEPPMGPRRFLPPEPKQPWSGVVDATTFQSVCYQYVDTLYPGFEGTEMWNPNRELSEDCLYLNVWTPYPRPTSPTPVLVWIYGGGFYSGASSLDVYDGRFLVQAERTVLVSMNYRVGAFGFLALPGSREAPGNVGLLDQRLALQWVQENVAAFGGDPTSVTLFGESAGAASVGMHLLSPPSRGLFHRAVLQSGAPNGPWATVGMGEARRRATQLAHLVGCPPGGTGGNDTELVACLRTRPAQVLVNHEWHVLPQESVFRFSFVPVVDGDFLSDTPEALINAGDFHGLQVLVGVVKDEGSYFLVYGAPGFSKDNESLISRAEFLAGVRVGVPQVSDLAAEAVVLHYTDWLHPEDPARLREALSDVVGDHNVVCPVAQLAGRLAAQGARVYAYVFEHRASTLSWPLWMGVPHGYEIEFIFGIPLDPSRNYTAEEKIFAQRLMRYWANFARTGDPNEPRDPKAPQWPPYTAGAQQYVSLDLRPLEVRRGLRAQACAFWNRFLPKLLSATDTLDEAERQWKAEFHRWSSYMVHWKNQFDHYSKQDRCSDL

Cholinesterase [3] = target: T2, Cholinesterase (Equus caballus, UniProt P81908); test: Inhibition of equine serum BChE using S-butyrylthiocholine chloride as substrate preincubated for 15 mins followed by substrate addition by Ellman's method
T2 sequence (P81908 whole entry): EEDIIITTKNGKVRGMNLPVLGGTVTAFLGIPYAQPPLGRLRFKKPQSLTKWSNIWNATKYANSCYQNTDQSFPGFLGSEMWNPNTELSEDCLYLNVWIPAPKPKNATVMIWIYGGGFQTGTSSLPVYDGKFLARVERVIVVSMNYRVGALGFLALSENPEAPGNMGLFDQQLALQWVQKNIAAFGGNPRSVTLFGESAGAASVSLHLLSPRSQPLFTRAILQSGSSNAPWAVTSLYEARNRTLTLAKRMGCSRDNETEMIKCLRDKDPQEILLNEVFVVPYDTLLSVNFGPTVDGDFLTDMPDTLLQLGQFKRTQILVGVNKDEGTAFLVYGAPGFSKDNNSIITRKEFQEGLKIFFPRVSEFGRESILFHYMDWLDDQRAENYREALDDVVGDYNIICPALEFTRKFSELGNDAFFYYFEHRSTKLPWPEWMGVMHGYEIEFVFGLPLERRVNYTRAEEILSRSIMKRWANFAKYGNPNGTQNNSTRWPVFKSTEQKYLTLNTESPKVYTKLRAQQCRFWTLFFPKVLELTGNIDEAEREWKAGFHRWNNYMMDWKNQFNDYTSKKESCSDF
How it was run: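 Modified Ellman assay with equine serum BChE in 0.1 M sodium phosphate, pH 8. Enzyme preincubated with sample (DMSO, 1% final) for 15 min at 25 °C. DTNB (10 mM stock) then added, followed by S-butyrylthiocholine chloride (14 mM stock). Triplicates, blank-corrected; % inhibition calculated relative to control.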

[4] = Selectivity ratio of IC50 for equine serum BChE to IC50 for AChE (unknown origin)
Acetylcholinesterase [5] = target: T1, Acetylcholinesterase; test: Competitive inhibition of AChE (unknown origin) using acetylthiocholine iodide as substrate by Dixon plot analysis
How it was run: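 Ellman kinetics on AChE, added as a 0.09 units/mL solution, in pH 8 phosphate buffer with a 15 min 25 °C preincubation. Inhibitor at 0, 0.70 and 1.40 µM; acetylthiocholine iodide at 1, 2, 4 and 8 mM; DTNB detection at 412 nm. Mode, Km and Vmax from Lineweaver–Burk plots; Ki from Dixon plot.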

Cholinesterase [6] = target: T2, Cholinesterase; test: Mixed-type inhibition of equine serum BChE using S-butyrylthiocholine chloride as substrate by Dixon plot analysis
How it was run: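 Equine serum BChE run in the same Ellman kinetic format, pH 8, with a 15 min 25 °C preincubation. Inhibitor at 0, 0.90 and 1.81 µM; S-butyrylthiocholine chloride at 1, 2, 4 and 8 mM; read at 412 nm. Inhibition mode, Km and Vmax taken from Lineweaver–Burk plots; Ki from Dixon plot.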

Compound	Ratio IC50 [1]	IC50 (Acetylcholinesterase [2])	IC50 (Cholinesterase [3])	Ratio IC50 [4]	Ki (Acetylcholinesterase [5])	Ki (Cholinesterase [6])
COc1ccccc1/C=C1\CN(C(=O)[C@@H]2CCN(C)[C@]23C(=O)Nc2ccccc23)C[C@]2(C1=O)[C@H](c1ccccc1OC)CN(C)[C@]21C(=O)Nc2ccccc21 (racemic)	0.45	4.73 µM	10.4 µM	2.2		
CN1CC[C@@H](C(=O)N2C/C(=C\c3ccccc3Cl)C(=O)[C@@]3(C2)[C@H](c2ccccc2Cl)CN(C)[C@]32C(=O)Nc3ccccc32)[C@@]12C(=O)Nc1ccccc12 (racemic)	0.55	5.19 µM	9.38 µM	1.81		
CN1CC[C@@H](C(=O)N2C/C(=C\c3ccccc3F)C(=O)[C@@]3(C2)[C@H](c2ccccc2F)CN(C)[C@]32C(=O)Nc3ccccc32)[C@@]12C(=O)Nc1ccccc12 (racemic)	0.83	6.18 µM	7.44 µM	1.2		
CN1CC[C@@H](C(=O)N2C/C(=C\c3cccc([N+](=O)[O-])c3)C(=O)[C@@]3(C2)[C@H](c2cccc([N+](=O)[O-])c2)CN(C)[C@]32C(=O)Nc3ccccc32)[C@@]12C(=O)Nc1ccccc12 (racemic)	0.2	2.47 µM	12.3 µM	5		
CN1CC[C@@H](C(=O)N2C/C(=C\c3ccc(Cl)cc3Cl)C(=O)[C@@]3(C2)[C@H](c2ccc(Cl)cc2Cl)CN(C)[C@]32C(=O)Nc3ccccc32)[C@@]12C(=O)Nc1ccccc12 (racemic)	0.25	4.42 µM	17.9 µM	4.05		
Cc1ccc(/C=C2\CN(C(=O)[C@@H]3CCN(C)[C@]34C(=O)Nc3ccccc34)C[C@]3(C2=O)[C@H](c2ccc(C)cc2)CN(C)[C@]32C(=O)Nc3ccccc32)cc1 (racemic)	0.68	7.67 µM	11.3 µM	1.47		
CN1CC[C@@H](C(=O)N2C/C(=C\c3ccc(Cl)cc3)C(=O)[C@@]3(C2)[C@H](c2ccc(Cl)cc2)CN(C)[C@]32C(=O)Nc3ccccc32)[C@@]12C(=O)Nc1ccccc12 (racemic)	0.65	6.14 µM	9.44 µM	1.54		
CN1CC[C@@H](C(=O)N2C/C(=C\c3ccc(F)cc3)C(=O)[C@@]3(C2)[C@H](c2ccc(F)cc2)CN(C)[C@]32C(=O)Nc3ccccc32)[C@@]12C(=O)Nc1ccccc12 (racemic)	0.3	2.35 µM	7.82 µM	3.33	2.01 µM	
CN1CC[C@@H](C(=O)N2C/C(=C\c3cccc4ccccc34)C(=O)[C@@]3(C2)[C@H](c2cccc4ccccc24)CN(C)[C@]32C(=O)Nc3ccccc32)[C@@]12C(=O)Nc1ccccc12 (racemic)	0.26	4.93 µM	19.1 µM	3.88		
C=CC(=O)N1C/C(=C\c2ccccc2)C(=O)[C@@]2(C1)[C@H](c1ccccc1)CN(C)[C@]21C(=O)Nc2ccccc21 (racemic)	1.16	8.74 µM	7.52 µM	0.86		
C=CC(=O)N1C/C(=C\c2ccccc2C)C(=O)[C@@]2(C1)[C@H](c1ccccc1C)CN(C)[C@]21C(=O)Nc2ccccc21 (racemic)	1.03	3.97 µM	3.86 µM	0.97		
C=CC(=O)N1C/C(=C\c2ccccc2OC)C(=O)[C@@]2(C1)[C@H](c1ccccc1OC)CN(C)[C@]21C(=O)Nc2ccccc21 (racemic)	0.97	4.1 µM	4.22 µM	1.03		
C=CC(=O)N1C/C(=C\c2ccccc2Cl)C(=O)[C@@]2(C1)[C@H](c1ccccc1Cl)CN(C)[C@]21C(=O)Nc2ccccc21 (racemic)	1.22	5.12 µM	4.2 µM	0.82		
C=CC(=O)N1C/C(=C\c2ccccc2F)C(=O)[C@@]2(C1)[C@H](c1ccccc1F)CN(C)[C@]21C(=O)Nc2ccccc21 (racemic)	2.14	6.88 µM	3.21 µM	0.47		6.76 µM
C=CC(=O)N1C/C(=C\c2cccc([N+](=O)[O-])c2)C(=O)[C@@]2(C1)[C@H](c1cccc([N+](=O)[O-])c1)CN(C)[C@]21C(=O)Nc2ccccc21 (racemic)	0.69	5.34 µM	7.74 µM	1.45		
C=CC(=O)N1C/C(=C\c2ccc(Cl)cc2Cl)C(=O)[C@@]2(C1)[C@H](c1ccc(Cl)cc1Cl)CN(C)[C@]21C(=O)Nc2ccccc21 (racemic)	1.15	6.14 µM	5.32 µM	0.87		
C=CC(=O)N1C/C(=C\c2ccc(C)cc2)C(=O)[C@@]2(C1)[C@H](c1ccc(C)cc1)CN(C)[C@]21C(=O)Nc2ccccc21 (racemic)	0.81	7.49 µM	9.28 µM	1.24		
C=CC(=O)N1C/C(=C\c2ccc(Cl)cc2)C(=O)[C@@]2(C1)[C@H](c1ccc(Cl)cc1)CN(C)[C@]21C(=O)Nc2ccccc21 (racemic)	1.24	8.4 µM	6.77 µM	0.81		
C=CC(=O)N1C/C(=C\c2ccc(F)cc2)C(=O)[C@@]2(C1)[C@H](c1ccc(F)cc1)CN(C)[C@]21C(=O)Nc2ccccc21 (racemic)	2.3	7.8 µM	3.39 µM	0.43		
C=CC(=O)N1C/C(=C\c2cccc3ccccc23)C(=O)[C@@]2(C1)[C@H](c1cccc3ccccc13)CN(C)[C@]21C(=O)Nc2ccccc21 (racemic)	0.86	7.59 µM	8.85 µM	1.17		
CN1CC[C@@H](C(=O)N2C/C(=C\c3ccccc3)C(=O)[C@@]3(C2)[C@H](c2ccccc2)CN(C)[C@]32C(=O)Nc3ccccc32)[C@@]12C(=O)Nc1ccccc12 (racemic)	0.28	2.63 µM	9.34 µM	3.55		
Cc1ccccc1/C=C1\CN(C(=O)[C@@H]2CCN(C)[C@]23C(=O)Nc2ccccc23)C[C@]2(C1=O)[C@H](c1ccccc1C)CN(C)[C@]21C(=O)Nc2ccccc21 (racemic)	0.75	9.43 µM	12.5 µM	1.33		
